Experiment [1] has as its system Transthyretin (Homo sapiens), P02766 [V50M]. Put plainly: Stabilization of TTR V30M mutant (unknown origin) expressed in Escherichia coli assessed as formation of TTR tetramer band formation at 1 uM after 4 mins by SDS-PAGE analysis based glutaraldehyde cross-linking assay.
The test system is the same in experiment [2]. Put plainly: Stabilization of TTR V30M mutant (unknown origin) expressed in Escherichia coli assessed as formation of TTR tetramer band formation at 2 uM after 4 mins by SDS-PAGE analysis based glutaraldehyde cross-linking assay.
For experiment [3] the test system is unchanged. Description: Inhibition of TTR V30M mutant (unknown origin)-mediated amyloid fibril formation expressed in Escherichia coli assessed as amyloid fibril percentage at 0.5 uM after 4 days by thioflavin-T-fluorescence based assay (reference value: 100%). More on the design: scale not given: the % may be the effect or the level left. Summed up: (§1)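 Acid-driven aggregation: 2 μM E. coli-expressed V30M-TTR in 50 mM sodium acetate pH 4.2 held with compound at room temperature for 4 days. Stopped with 0.2 M Tris-HCl pH 8.0, then thioflavin-T added to 20 μM and fluorescence read at ex 440/em 484 nm. Values are amyloid fibril % relative to no-compound control.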

Experiment [4] has the same test system. Put plainly: Inhibition of TTR V30M mutant (unknown origin)-mediated amyloid fibril formation expressed in Escherichia coli assessed as amyloid fibril percentage at 5 uM after 4 days by thioflavin-T-fluorescence based assay (reference value: 100%). Further details: scale not given: the % may be the effect or the level left. An outline of the steps:
as §1

Experiment [5] shares this test system. Description: Inhibition of TTR V30M mutant (unknown origin)-mediated amyloid fibril formation expressed in Escherichia coli assessed as amyloid fibril percentage at 1.5 uM after 4 days by thioflavin-T-fluorescence based assay (reference value: 100%). More on the design: scale not given: the % may be the effect or the level left. Summed up: as §1
For experiment [6] the test system is unchanged. Description: Potentiation of diflunisal-induced stabilization of TTR V30M mutant (unknown origin) expressed in Escherichia coli assessed as formation of TTR tetramer band formation at 5 mM after 4 mins by SDS-PAGE analysis based glutaraldehyde cross-linking assay relative to diflunisal alone. Summed up:
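Glutaraldehyde 4 min at RT, borohydride quench, SDS-PAGE with silver stain, tetramer band quantified. Controls were pH 8.0 Tris buffer (positive) and pH 4.4 buffer without compound (negative).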

Experiment [7] shares this test system. Put plainly: Inhibition of ANS binding to TTR V30M mutant (unknown origin) expressed in Escherichia coli assessed as increase in BC50 for ANS binding to TTR at 100 mM in presence of 150 mM Na+ by fluorescence-based assay.
For experiment [8] the test system is unchanged. Put plainly: Stabilization of TTR V30M mutant (unknown origin) expressed in Escherichia coli assessed as formation of TTR tetramer band formation at 10 mM after 4 mins by SDS-PAGE analysis based glutaraldehyde cross-linking assay.
Experiment [9] has the same test system. Description: Inhibition of ANS binding to TTR V30M mutant (unknown origin) expressed in Escherichia coli assessed as increase in BC50 for ANS binding to TTR at 10 mM in presence of 150 mM Na+ by fluorescence-based assay.
The test system is the same in experiment [10]. Description: Inhibition of TTR V30M mutant (unknown origin)-mediated amyloid fibril formation expressed in Escherichia coli assessed as amyloid fibril percentage at 0.6 mM after 4 days by thioflavin-T-fluorescence based assay (reference value: 100%). More on the design: scale not given: the % may be the effect or the level left. An outline of the steps: as §1

Experiment [11] shares this test system. Description: Inhibition of ANS binding to TTR V30M mutant (unknown origin) expressed in Escherichia coli assessed as increase in BC50 for ANS binding to TTR at 10 mM in presence of 150 mM K+ by fluorescence-based assay.
For experiment [12] the test system is unchanged. Put plainly: Stabilization of TTR V30M mutant (unknown origin) expressed in Escherichia coli assessed as formation of TTR tetramer band formation after 4 mins by SDS-PAGE analysis based glutaraldehyde cross-linking assay.
The test system is the same in experiment [13]. Description: Inhibition of TTR V30M mutant (unknown origin)-mediated amyloid fibril formation expressed in Escherichia coli assessed as amyloid fibril percentage at 0.2 mM after 4 days by thioflavin-T-fluorescence based assay (reference value: 100%). Further details: scale not given: the % may be the effect or the level left. An outline of the steps:
as §1

Experiment [14] shares this test system. Description: Inhibition of TTR V30M mutant (unknown origin)-mediated amyloid fibril formation expressed in Escherichia coli assessed as amyloid fibril percentage at 10 mM after 4 days by thioflavin-T-fluorescence based assay (reference value: 100%). Further details: scale not given: the % may be the effect or the level left. An outline of the steps: as §1

The test system is the same in experiment [15]. Put plainly: Stabilization of TTR V30M mutant (unknown origin) expressed in Escherichia coli assessed as formation of TTR tetramer band formation at 40 to 100 mM after 4 mins by SDS-PAGE analysis based glutaraldehyde cross-linking assay.
Experiment [16] shares this test system. Description: Inhibition of ANS binding to TTR V30M mutant (unknown origin) expressed in Escherichia coli assessed as increase in BC50 for ANS binding to TTR at 100 mM in presence of 150 mM K+ by fluorescence-based assay.

Activity calls are given as the source filed them. The calls are words filed in the database; no cut-off is given here.

The text below walks through data of ChEMBL document CHEMBL4411329, “Crown Ethers as Transthyretin Amyloidogenesis Inhibitors” (J Med Chem, 2019).

Regarding `O=C(O)c1cc(-c2ccc(F)cc2F)ccc1O`, the Activity in [1] worked out at 15%; in experiment [2] it was 52%; in experiment [3] it was 80%; in [4], 3.1%; in experiment [5], 35%.
In the case of `O=C(O)c1ccc2c(c1)OCCOCCOCCOCCOCCO2`, in experiment [6], the outcome was Active. For the same molecule, the inhibition entry in experiment [7], in experiment [9] and in experiment [11] was “Active” each time. In addition, the Activity in experiment [8] is 68%; in experiment [10] it was 92%; in experiment [12], “Dose-dependent effect”; in [13] it was 99%.
`C1CCC2OCCOCCOC3CCCCC3OCCOCCOC2C1` (configuration not stated): the inhibition entry in [7], in [9] and in experiment [11] was “Active” throughout. Moreover, the Activity in experiment [10] amounted to 100%; in experiment [14] it was 92%; in [13], 100%.
Turning to `C1COCCOCCOCCO1`, the result in [15] was Active. The inhibition entry in [16] and in [7] was “Active” throughout.
For the molecule `c1ccc2c(c1)OCCOCCOCCOCCOCCO2`, the inhibition result in experiment [7], in experiment [9] and in [11] was “Active” in each case. The Activity in experiment [10] was 96%; in experiment [12] it was “Dose-dependent effect”; in [14], 47%; in experiment [13] it was 100%.
Turning to `C1COCCOCCOCCOCCO1`, in experiment [15], the outcome was Active. Moreover, the inhibition entry in [16] and in experiment [7] was “Active” each time.
